# Assay results: PubChem BioAssay AID602152 (Broad Institute, 2011)
# Active and inactive are the calls of the source.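 Rule for the calls: active = efflux reduced below the neutral control level, like a known efflux blocker; inactive = efflux raised or left unchanged.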
# Test: free cholesterol release via mSR-BI to HDL – ldlA[mSR-BI] cells, [3H]cholesterol, dry powder, mechanism study for SR-BI HDL uptake inhibitor project, dose response (AID 602152)
# Settings: [3H]cholesterol efflux to HDL, LSC; at 25 µM (top of the series)
# Summary of the method: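 Assay system: ldlA[mSR-BI] cells, mouse SR-BI expressing; Reagent: HDL, 100 µg/mL; Times: 2-day label, 24 h equilibration, 1 h compound, 2 h efflux; Measured by: liquid scintillation counting of 3H in medium and cells.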
row,SMILES,"efflux, percent of neutral control"
1,C[C@H](C(=O)NC1CCCC1)N(C(=O)Cn1nnc(-c2ccc3c(c2)OCO3)n1)C1CCCCC1,6.75% (active)
2,COCC(=O)N1CCc2cc(-c3csc(NC(=O)c4cc(OC)cc(OC)c4)n3)ccc21,9.23% (active)
